Assay results as given in ChEMBL document CHEMBL1129405, “In vitro and in vivo evaluation of 6-azido-2',3'-dideoxy-2'-fluoro-beta-D-arabinofuranosylpurine and N6-methyl-2',3'-dideoxy-2'-fluoro-beta-D-arabinofuranosyladenine as prodrugs of the anti-HIV nucleosides 2'-F-ara-ddA and 2'-F-ara-ddI” (J Med Chem, 1996).

Assays:
Mus musculus [1] = experiment: The ratio of AUC / dose (mM.h/uMol)/kg at 112 mg/kg dose after intravenous administration in mice brain; AUC/Dose (uM); assay type: ADME, organism-based; set-up: dose 112 mg/kg, route intravenous; conditions: in vivo
Procedure, shortened: (§1)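 Female NIH-Swiss mice (24-28 g), tail-vein injection of 112 mg/kg (437 µmol/kg) in saline (15 mg/mL); three mice per time point, ether anesthesia, exsanguination by heart puncture; serum and brain (homogenized 1:1 g:mL in ice-cold isotonic 0.05 M phosphate, pH 7.4) assayed by HPLC, UV 260 nm. Noncompartmental analysis of mean concentrations; AUC by Lagrange interpolation, extrapolated via terminal slope (last 3-5 points); t1/2 = 0.693/λz; AUC normalized to µmol/kg dose.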

Mus musculus [2] = experiment: The ratio of AUC / dose (mM.h/uMol)/kg at 112 mg/kg dose after intravenous administration in mice serum; AUC/Dose (uM); assay type: ADME, organism-based; set-up: dose 112 mg/kg, route intravenous; conditions: in vivo; procedure, shortened: as §1
Mus musculus [3] = experiment: The ratio of AUC / dose (mM.h/uMol)/kg at 112 mg/kg dose after oral administration in mice serum; AUC/Dose (uM); assay type: ADME, organism-based; set-up: dose 112 mg/kg, route oral; conditions: in vivo
Mus musculus [4] = experiment: Pharmacokinetic parameter AUC was measured at 112 mg/kg dose by intravenous administration in mice brain; AUC (mM.h); not detected; assay type: ADME, organism-based; set-up: dose 112 mg/kg, route intravenous; conditions: in vivo; procedure, shortened: as §1
Mus musculus [5] = experiment: Pharmacokinetic parameter AUC was measured at 112 mg/kg dose by intravenous administration using FMAddA as substrate in mice brain; AUC 0-r (mM.h); not detected; assay type: ADME, organism-based; set-up: dose 112 mg/kg, route intravenous; conditions: in vivo; procedure, shortened: as §1
Mus musculus [6] = experiment: Pharmacokinetic parameter AUC was measured at 55 mg/kg dose by oral in mice brain; AUC (mM.h); not detected; assay type: ADME, organism-based; set-up: dose 55 mg/kg, route oral; conditions: in vivo
Mus musculus [7] = experiment: t1/2 was measured at 55 mg/kg dose by oral administration in mice brain; t1/2 (h); not detected; assay type: ADME, organism-based; set-up: dose 55 mg/kg, route oral; conditions: in vivo
[8] = (§2) The ratio of AUC /dose (uM); assay type: ADME
[9] = as §2; assay type: ADME; remark: listed apart in the source
[10] = (§3) The ratio of AUC /dose(uM); not detected; assay type: ADME
[11] = The ratio of AUC /dose(uM); assay type: ADME
[12] = as §3; assay type: ADME; remark: listed apart in the source
Mus musculus [13] = experiment: t1/2 was measured AT 112 mg/kg dose by intravenous administration in mice brain; not detected; conditions: in vivo
Mus musculus [14] = experiment: The ratio of AUC / dose (mM.h/umol)/kg at 112 mg/kg dose after intravenous administration in mice serum; assay type: ADME, organism-based; set-up: dose 112 mg/kg, route intravenous; conditions: in vivo; procedure, shortened: as §1

For Nc1ncnc2c1ncn2[C@@H]1O[C@H](CO)C[C@@H]1F [LODENOSINE], the Ratio (Mus musculus [1]) was 0.02, the Ratio (Mus musculus [2]) was 0.04 and the Ratio (Mus musculus [3]) was 0.005.

With OCC1CC(F)C(n2cnc3c(O)ncnc32)O1 (stereo not drawn) the AUC (Mus musculus [4]) was “Not detected”, the AUC (Mus musculus [5]) was “Not detected” and the AUC (Mus musculus [6]) was “Not detected”. For the same compound, the T1/2 (Mus musculus [7]) was “Not detected”, the Ratio [8] was 0.48 and the Ratio [9] was 0.13. For the same compound, the Ratio [10] was “Not detected”, the Ratio [11] was 0.046 and the Ratio [12] was “Not detected”. For the same compound, the T1/2 (Mus musculus [13]) was “Not detected”.

CNc1ncnc2c1ncn2C1OC(CO)CC1F (stereo not drawn) gave a Ratio (Mus musculus [1]) of 0.09 and a Ratio (Mus musculus [2]) of 0.68.

With [N-]=[N+]=Nc1ncnc2c1ncn2C1OC(CO)CC1F (stereo not drawn) the Ratio (Mus musculus [1]) was 0.06, the Ratio (Mus musculus [14]) was 1.01 and the Ratio (Mus musculus [3]) was 0.19.
